Rows were chosen to be rich in hits. Some 5.2% of all compounds tested hit in one or more screens of this group.
ALR H2O2 inh: inhibitors of human ALR sulfhydryl oxidase, primary screen, biochemical, H2O2 detection, HRP-luminol luminescence, single point; FAD-linked sulfhydryl oxidase ALR (Homo sapiens), P55789; purified ALR, DTT oxidation; inhibition, % (concentration not given with the values); 290,000 tested, 3.8% active; AID 485317, 2010;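 active = mean replicate inhibition above about 79%, with every replicate also reaching it, limit read from the data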
NS3 helicase inh: inhibitors of HCV NS3 helicase, primary screen, biochemical, Cy5 molecular beacon fluorescence | inhibition, % at 10.9 µM | 290,000 tested, 0.56% active | NS3 helicase DNA unwinding;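 active = inhibition above the mean of all tested compounds plus 3 SD, set per campaign, cut at about 35% in these data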;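 note: 0% = DMSO wells and 100% = thioflavine S control wells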
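Measured by: Cy5 fluorescence, 0 and 60 min reads / Assay system: NS3 helicase fragment of HCV / Control set: low DMSO, high thioflavine S at 110 µM / Times: 1 h reaction at 25 °C, ATP-initiated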
core dimer inh: inhibitors of HCV core protein dimerization, primary screen, biochemical, TR-FRET, high-throughput; 300,000 tested, 0.33% active; AID 1899, 2009; TR-FRET GST/Flag-core106 dimerization, 1536-well; inhibition, % at 5 µM;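 active = inhibition above the mean of all tested compounds plus 3 SD, set per screening campaign, cut at about 45% in these data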
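test system = GST/Flag-tagged HCV core106 proteins | probe or stimulus = Eu donor and XL665 acceptor anti-tag antibodies | times = compound-protein-antibody incubation 4 h at 22.5 °C | signal = TR-FRET, excitation 340 nm, emission 617 and 671 nm | measure = percent inhibition of core106 dimerization signal | controls = wells lacking GST-core106 and wells with excess unlabelled core106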
PfM18AAP inh-1: PfM18AAP inhibitors, malaria aminopeptidase, primary screen, biochemical, QFRET, recombinant enzyme. M18 aspartyl aminopeptidase (Plasmodium falciparum 3D7). H-Glu-NHMec fluorogenic cleavage. inhibition, % at 7.35 µM. 290,000 tested, 1.2% active. AID 1822, 2009;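 active = inhibition above the campaign mean inhibition over all tested compounds plus 3 SD, cut at about 28% in these data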;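 note: 0% = plate median of test compound wells and 100% = 2 mM ZnCl2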
ZTA counter: counter-screen for EBNA-1 inhibitors: inhibitors of Epstein-Barr virus ZTA. inhibition, % at 11 µM. ZTA-DNA binding, fluorescence polarization. AID 2234. P03206. 320,000 tested, 0.15% active; in the data active = inhibition above about 33%
Target sequence (P03206 whole entry, looked up): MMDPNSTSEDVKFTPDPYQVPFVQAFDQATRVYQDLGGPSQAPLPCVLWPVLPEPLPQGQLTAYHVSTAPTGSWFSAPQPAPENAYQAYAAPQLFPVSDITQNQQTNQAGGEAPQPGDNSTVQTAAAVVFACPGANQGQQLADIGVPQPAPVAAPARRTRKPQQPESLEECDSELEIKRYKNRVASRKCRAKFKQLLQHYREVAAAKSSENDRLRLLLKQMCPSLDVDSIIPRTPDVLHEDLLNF
EBNA-1 inhibitor: EBNA-1 DNA-binding inhibitors, primary screen, biochemical, fluorescence polarization | inhibition, % at 14.8 µM | 300,000 tested, 0.34% active | AID 1950, 2009; in the data active = inhibition above about 28%
PfM18AAP inh-2: PfM18AAP inhibitors, malaria aminopeptidase, confirmation, biochemical, QFRET, recombinant enzyme, triplicate. shares compounds with PfM18AAP inh-1. H-Glu-NHMec fluorogenic cleavage. inhibition, % at 7.35 µM. 2,400 tested, 28% active. AID 2170, 2009;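 active = mean inhibition over replicate wells above the hit cutoff set for the earlier primary screen, cut at about 29% in these data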;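 note: 0% = median of test compound wells and 100% = 2 mM ZnCl2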
CTSL1 counter: cathepsin L1 inhibitors, retest, confirmation, counter-screen for PFM18AAP inhibitor project, biochemical, QFRET, triplicate. shares compounds with PfM18AAP inh-1. purified cathepsin L1, Z-Leu-Arg-MCA fluorescence. inhibition, % at 5.96 µM. 2,400 tested, under 10 active. AID 2178, 2009;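 active = average inhibition across replicates above the hit cutoff set in the earlier primary screen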;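 note: 0% = median of test compound wells and 100% = Z-Phe-Ala-diazomethylketone 1 µM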
Target sequence (P07711 whole entry, looked up): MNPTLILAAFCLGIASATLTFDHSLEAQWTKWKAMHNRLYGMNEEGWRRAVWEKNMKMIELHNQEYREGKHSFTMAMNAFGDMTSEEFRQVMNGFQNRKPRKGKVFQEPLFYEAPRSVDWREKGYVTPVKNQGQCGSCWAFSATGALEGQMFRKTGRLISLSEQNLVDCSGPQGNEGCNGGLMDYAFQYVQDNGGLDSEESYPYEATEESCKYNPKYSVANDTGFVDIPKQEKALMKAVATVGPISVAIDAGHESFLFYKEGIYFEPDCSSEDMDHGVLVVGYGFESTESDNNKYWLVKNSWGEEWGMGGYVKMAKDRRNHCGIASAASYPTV
EBNA-1 inh conf: EBNA-1 DNA-binding inhibitors, retest, confirmation, biochemical, fluorescence polarization, triplicate; Recombinant EBNA-1 DBD, Cy5-DNA fluorescence polarization; inhibition, % at 14.8 µM; 830 tested, 35% active; AID 2292, 2010; shares compounds with EBNA-1 inhibitor;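 active = mean inhibition across replicates above a set limit taken from the earlier primary screen, cut at about 28% in these data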;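 note: plate controls were EBNA-1 protein with DMSO for no effect and wells lacking EBNA-1 for full effect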
ZTA DNA inh trip: EBV Zta DNA binding inhibitors, counter-screen for EBNA-1 inhibitor project, biochemical, fluorescence polarization, triplicate | shares compounds with EBNA-1 inhibitor | Zta-ZRE DNA binding, Cy5 fluorescence polarization | inhibition, % at 11.1 µM | 830 tested, under 10 active;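 active = mean inhibition over triplicates above a set limit taken from the primary EBNA-1 screen, cut at about 37% in these data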;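 note: purified full length Zta protein with Cy5 labeled ZRE DNA probe; 0% = Zta with DMSO and 100% = wells lacking Zta protein; inhibitors lower polarization by freeing the labeled DNA probe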
Zta DNA confirm: EBV Zta binding to ZRE DNA, inhibitors, confirmation, biochemical, fluorescence polarization, triplicate | shares compounds with ZTA counter | inhibition, % at 11.1 µM | 320 tested, 30% active;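 active = mean inhibition across triplicate runs above the hit threshold derived for the original primary screen, cut at about 33% in these data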;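 note: 0% = Zta with DMSO and 100% = wells lacking Zta protein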
EBNA-1 counter: EBNA-1 DNA-binding inhibition, counter-screen for ZTA inhibitor project, biochemical, fluorescence polarization; shares compounds with ZTA counter; 320 tested, under 10 active; inhibition, % at 14.8 µM; AID 2362, 2010; call rule not given here
Active calls of the source: *; . = no result given.

SMILES	ALR H2O2 inh	NS3 helicase inh	core dimer inh	PfM18AAP inh-1	ZTA counter	EBNA-1 inhibitor	PfM18AAP inh-2	CTSL1 counter	others
CC[n+]1c(SC)ccc2cc(OC)ccc21	-7.3	2.1	-2.6	-0.6	2.7	-1.1	.	.
O=C(C(=O)N1CCOCC1)c1cn(Cc2ccccc2F)c2ccccc12	1.5	-2.7	-4.9	-2.4	13.2	-5.9	.	.
OCCNc1c2c(nc3ccccc13)CCCC2	-0.8	2.6	-5.0	8.9	17.9	-8.8	.	.
CN1CCN2c3ccc(N)cc3CC3(C(=O)NC(=O)NC3=O)C2C1 (stereo not drawn)	.	25.0	.	43.7*	.	.	-44.6	1.9
O=C1NC(=O)N(Cc2ccco2)C(=O)/C1=C/C=C/c1ccco1	32.2	32.8	21.4	35.2*	35.3*	11.6	-3.6	-1.8	Zta DNA confirm=30.7;EBNA-1 counter=7.3
O=c1c2ccccc2[se]n1-c1ccccc1	.	-1.3	-25.2	93.6*	-4.6	0.0	96.5*	-1.9
Cc1cccc(N=Nc2ccc(N(C)C)cc2)c1	45.7	-2.4	-11.1	-7.1	0.3	-3.5	.	.
CN1C(=O)/C(=C/C=C/c2ccco2)C(=O)NC1=S	8.1	32.9	17.9	13.5	34.4*	0.6	.	.	Zta DNA confirm=69.1*;EBNA-1 counter=9.8
CC(C(=O)O)N(C(=O)c1ccccc1)c1ccc(F)c(Cl)c1 (stereo not drawn)	-15.0	-8.7	-0.7	-1.7	-5.0	-5.2	.	.
COC(=O)C1=C(c2cccc(OCc3ccccc3)c2)C[C@@H]2CC[C@H]1N2C(=O)NCCc1ccc(F)cc1	-7.6	.	.	.	-2.2	.	.	.
COCCOC(=O)c1c(N)n(Cc2ccc(OC)cc2)c2nc3ccccc3nc12	.	-2.2	9.3	35.0*	2.6	4.8	-20.5	9.6
CN(C)C(=O)Oc1c(Cl)cc(Cl)c2cccnc12	-2.3	-10.7	-3.7	-6.1	-13.6	2.7	.	.
O=c1c2ccccc2nc(-c2ccccc2)n1-c1ccccc1	.	0.7	0.9	6.2	-8.5	2.0	.	.
CC1=C(C(=O)O)N2C(=O)[C@@H](NC(=O)CCCC(=O)O)[C@H]2SC1	-1.1	-11.2	0.6	35.8*	11.9	6.3	15.1	2.6
COc1ccc(-c2csc(NC(=O)COC(=O)Cc3ccccc3)n2)cc1OC	-0.3	-3.4	2.2	0.7	15.0	30.5*	.	.	EBNA-1 inh conf=34.0*;ZTA DNA inh trip=-0.2
CN(C)C(=O)Oc1noc2cc(Cl)ccc12	-4.0	-13.4	4.1	4.6	8.8	34.0*	.	.	EBNA-1 inh conf=-7.7;ZTA DNA inh trip=-5.2
NC(Cc1ccccc1)c1nc(-c2ccccc2)no1 (stereo not drawn)	-0.3	6.2	1.8	-6.2	2.6	8.7	.	.
O=c1[nH]c(=O)n(CCc2ccccc2)c(O)c1C=NCc1ccc2c(c1)OCO2	0.6	-4.7	8.9	3.3	-4.5	31.1*	.	.	EBNA-1 inh conf=45.8*;ZTA DNA inh trip=-6.5
